This series is described as follows: Toxicity liver stage against HepG2, at 10uM. The settings on record: human, HepG2-A16-CD81EGFP cells; read-out: INHIBITION
Further details: test concentration 10 uM, cell line HepG2-A16-CD81EGFP. It counts as cell-based. An outline of the steps:
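Uninfected HepG2-A16-CD81EGFP cells, 3 × 10^3 per well, 1536-well, plated on prespotted compound at 10 μM final, parasite-free screening media added to match infected plates; puromycin 10 μM positive, DMSO 0.5% negative; run in parallel with 48 h PbLuc assay at 37 °C, 5% CO2; viability by CellTiter-Glo luminescence, normalized to controls.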
For the molecule `CC1CCc2c(c3ccccc3[nH]c2=O)O1` (configuration not stated), the cytotoxicity at 10 µM was -8.41%.
With `O=C1N[C@@H]2CCN(C(=O)C3CCCC3)[C@@H]2C(=O)N1c1ccc(F)cc1` the figure was -1.1%; with `Cc1cc(C(=O)Nc2nc3c(s2)CN(S(=O)(=O)C2CC2)CC3)c(C)o1`, 22.7%.
With `CC(=O)OC1CN(c2nc3c(Cl)cccc3s2)C1`, the cytotoxicity at 10 µM is -0.745%.
With `CCN1CCC2(CN(C(C)=O)CC23CCN(C(=O)N(C)C)CC3)C1=O` (configuration not stated), the cytotoxicity at 10 µM was 4.88%.
Regarding `Cc1ccc2c(c1)C1(CCNCC1)CC2N1CCOCC1` (configuration not stated), the cytotoxicity at 10 µM was -134%.
As for `CCc1cnc(NC2CCc3c(ccc(=O)n3C)C2)nc1` (configuration not stated), the figure is -125%; as for `CC(=O)N1CCO[C@@H]2CN(C(=O)c3ccc4ccccc4c3)CC[C@@H]2C1`, 1.35%.
Turning to `COCC1c2nnn(CC3CC3)c2CCN1C(=O)c1cccn1C` (configuration not stated), the cytotoxicity at 10 µM was -133%.
As for `CS(=O)(=O)N[C@@H]1CN(Cc2ccccc2)C[C@@H]2CCCO[C@@H]21`, the figure is 2.58%; as for `O=C(c1cnccn1)N1CCN2C[C@H](OCC3CC3)C[C@H]2C1`, 2.92%; as for `NC(=O)c1c(NC(=O)C2CCCO2)sc2c1CCc1ccccc1-2` (configuration not stated), 0.794%.
As for `Cc1c(C2CC(=O)Nc3c2cnn3C(C)(C)C)cnn1C` (configuration not stated), the figure is -2.89%; as for `Cn1cc(CN2CC[C@H]3OCC[C@@H](C(=O)N4CCCCO4)[C@@H]3C2)cn1`, -2.1%; as for `CSc1nc2ccsc2c(=O)n1CC(=O)NC1CCCC1`, 0.297%.
As to `Cc1noc(C)c1-c1cccc(C2CCCNC2)n1` (configuration not stated), the cytotoxicity at 10 µM is -12.3%.
In the case of `Cc1noc(C)c1-c1nc(NCCN(C)C)ncc1-c1cnccn1`, the cytotoxicity at 10 µM is -9.03%.
For the molecule `Cc1nc(C)c(C(=O)N2CCC(O)(Cn3ccc4ccncc43)CC2)s1`, the cytotoxicity at 10 µM is -21.7%.
On to `COCCN1CCCC(CCCc2ccccn2)(C(N)=O)C1` (configuration not stated), for which the cytotoxicity at 10 µM is -16%.
With `O=C(NCc1nnc2n1CCC2)c1cccc(Br)c1` the figure was -0.115%; with `CC(C)c1nsc(N2CCn3c(nnc3-c3ccccc3)C2)n1`, -13.9%; with `CN(C)Cc1ccc(C(N)=O)cc1NC(=O)c1cccc(C#N)c1`, 1.12%.
With `O=S(=O)(NCCCn1cncn1)c1ccc2c(c1)CCC2` the figure was 3.03%; with `Cc1ccc2cccc(C(=O)NCCOCC3CC3)c2n1`, -20.3%.
`COC(=O)c1cccc(S(=O)(=O)NCC(c2ccco2)N2CCCC2)c1` (configuration not stated): the cytotoxicity at 10 µM was -1.74%.
As for `CC(C)(C)c1noc(CCCC(=O)N2CCNC(=O)C2)n1`, the cytotoxicity at 10 µM was -4.28%.
Take `NC(=O)NC1CCN(Cc2ccc3c(c2)CCC3)CC1`: the cytotoxicity at 10 µM is -3.19%.
Take `O=C1CN(C(=O)c2cc3ccc(Br)cc3[nH]2)CCN1`: the cytotoxicity at 10 µM is 0.549%.
As for `O=C(CNC(=O)C1CC1)NCc1ccc(Cl)s1`, the figure is -3.12%; as for `Cc1sc(-c2ccco2)nc1C(=O)N(CC(N)=O)C1CCCC1`, -2.64%.
`O=C(NCCN1CCOCC1)c1cc(-c2ccccc2Cl)[nH]n1`: the cytotoxicity at 10 µM was -4.02%.
As for `Cc1cc(C)n(CC2CCCN2CC(=O)Nc2nnc(C)s2)n1` (configuration not stated), the cytotoxicity at 10 µM is 5.29%.
For `Cn1c(C(=O)N2CCC(CC(N)=O)CC2)c(Cl)c2ccccc21`, the cytotoxicity at 10 µM was 18.7%.
As for `CC(NC(=O)N(C)Cc1ccsc1)c1nncn1C` (configuration not stated), the figure is -4.02%; as for `COc1ccc(CC(=O)NCCNS(=O)(=O)c2ccc(C)cc2)cc1`, -143%; as for `CC(C)OCCC(=O)Nc1c(-c2ccc(F)cc2)ncn1C`, -3.41%.
With `COCCc1noc(CN2CCCc3cccc(OC)c32)n1`, the cytotoxicity at 10 µM was found to be 5.52%.
Regarding `CC(Sc1n[nH]c(-c2ccc3c(c2)CCC3)n1)C(N)=O` (configuration not stated), the cytotoxicity at 10 µM was -0.665%.
In the case of `CC(C)c1nccn1CCC(=O)N1CCCC1c1cccn1C` (configuration not stated), the cytotoxicity at 10 µM was -6.66%.
For the molecule `COC(=O)c1ccc(CNC(C)c2ccc(S(C)(=O)=O)cc2)cc1` (configuration not stated), the cytotoxicity at 10 µM was 5.21%.
As to `CCCNC(=O)c1[nH]nc(C2CC2)c1Br`, the cytotoxicity at 10 µM was -0.587%.
As to `CN1CC(C(=O)NCCc2ccc(Br)cc2F)CC1=O` (configuration not stated), the cytotoxicity at 10 µM came to 2.43%.
For the molecule `COCC(=O)N1CCC(Nc2ccnc3ccc(Cl)cc23)CC1`, the cytotoxicity at 10 µM turned out to be 5.78%.
Regarding `Cc1nc(COc2ccc(S(=O)(=O)N(C)C)cc2)sc1C`, the cytotoxicity at 10 µM was -1.13%.
Take `Cc1nc2ccccc2n1CCNCc1cccc(O)c1`: the cytotoxicity at 10 µM is -3.89%.
Regarding `CN(CC1CC1)C(=O)Cc1csc(-c2ncccn2)n1`, the cytotoxicity at 10 µM was 4.56%.
For the molecule `COc1ncccc1NC(=O)N1CCC(CN2CCOCC2)CC1`, the cytotoxicity at 10 µM was -6.78%.
As to `CSCC(C)(O)CNC(=O)c1ccc(Br)cc1F` (configuration not stated), the cytotoxicity at 10 µM stood at 0.537%.
As for `Cn1cc(CN(Cc2ccccc2)CC(O)c2cccs2)cn1` (configuration not stated), the cytotoxicity at 10 µM was -8.59%.
Turning to `CC(C)Cc1cn(C2CCN(C(C)CCn3cccn3)CC2)nn1` (configuration not stated), the cytotoxicity at 10 µM is -1.8%.
With `COc1ccc(-n2cc(CCO)cn2)cc1C`, the cytotoxicity at 10 µM is -12.4%.
Consider `CCN(C)C[C@@H]1CN(Cc2cnc3c(S(C)(=O)=O)cnn3c2)C[C@@H]1CO`, for which the cytotoxicity at 10 µM is -4.99%.
Consider `C[C@@H]1CN(C(=O)CCc2cnn(C)c2)CC[C@@]1(O)C1CCOCC1`, for which the cytotoxicity at 10 µM is -0.872%.
As for `COCCCC1(CO)CCCN(Cc2ccc(F)c(OC)c2)C1` (configuration not stated), the figure is -142%.
With `Cn1cc(CN(C/C=C/c2ccccc2)C2CC2)cn1` the figure was -10.1%; with `COCCN1CCN(C(=O)c2ccc(C)cc2F)[C@H]2CS(=O)(=O)C[C@H]21`, -11.4%; with `CC(C)SCC(=O)N1CCCn2nc(C(=O)Nc3ccccc3)cc2C1`, 3.19%.
Regarding `CCC(CC)n1nc(C)cc1NC(=O)C1CCCO1` (configuration not stated), the cytotoxicity at 10 µM was -0.951%.
`CCCNC(=O)N1CCc2ccc(S(=O)(=O)N3CCCC3)cc2C1`: the cytotoxicity at 10 µM is -12.3%.
Regarding `COc1cccc(OCc2cc(C(=O)N3CC(O)C3)n[nH]2)c1`, the cytotoxicity at 10 µM came to 2.81%.
Consider `Cc1nn(C)c2ncnc(NCc3nncn3C3CCCCC3)c12`, for which the cytotoxicity at 10 µM is -10.2%.
In the case of `O=C(c1cccs1)N1CC(Oc2ccccc2Cl)C1`, the cytotoxicity at 10 µM is 6.89%.
On to `COc1cccc(OC2CN(C(=O)c3c(C)noc3C)C2)c1`, for which the cytotoxicity at 10 µM stood at 7.79%.
In the case of `Cc1nc2c(c(=O)n1C)CN(C(=O)C1CCCN(C3CCCC3)C1)C2` (configuration not stated), the cytotoxicity at 10 µM is -8.67%.
`Cc1cccc(C(C(=O)NCCCc2ccccn2)N(C)C)c1` (configuration not stated): the cytotoxicity at 10 µM is -7.16%.
Turning to `OCC1(O)CCN(Cc2ccc(-c3cc[nH]n3)s2)CC1`, the cytotoxicity at 10 µM is -135%.
As for `COc1ccc(-c2ccccc2CN)c(OC)c1`, the figure is 7.35%.
`Cc1nnc2ccc(N3CCN(CCc4ccccn4)CC3)nn12`: the cytotoxicity at 10 µM was -8.76%.
For `COC(=O)CNC(=O)c1sc(-c2ccc(Cl)s2)nc1C`, the cytotoxicity at 10 µM was -5.63%.
Regarding `Cc1ccc(CCC(=O)N2CCOCC2c2ncon2)c(C)c1` (configuration not stated), the cytotoxicity at 10 µM is -6.76%.
Take `N#Cc1ccc(CS(=O)(=O)NC(=O)COc2ccc3c(c2)CCC3)cc1`: the cytotoxicity at 10 µM stood at 1.13%.
As for `CCn1nc2c(cc1=O)CN(Cc1nc(-c3cccnc3)no1)CC2`, the figure is -5.86%; as for `Fc1ccccc1-c1nc(CNCCn2cccn2)cs1`, -9.53%.
Take `c1ncn(CC2CCCCN2Cc2csc(-c3ccsc3)n2)n1` (configuration not stated): the cytotoxicity at 10 µM is -2.48%.
Consider `Cc1nc(CSCCC(=O)NCc2ccc(N(C)C)cc2)cs1`, for which the cytotoxicity at 10 µM is -14.2%.
Regarding `COCCOc1cc(C)ccc1NC(=O)N(C)Cc1cnn(C)c1`, the cytotoxicity at 10 µM was -9.5%.
For the molecule `CCOc1ccc(C(=O)N2CCCC(n3ccnc3C)C2)cc1OC` (configuration not stated), the cytotoxicity at 10 µM was -6.7%.
Turning to `COCCc1noc(CN2CC(n3nc(C)cc3C)C2)n1`, the cytotoxicity at 10 µM was -1.76%.
Take `c1cnn(CCN2CCOC(Cn3cccn3)C2)c1` (configuration not stated): the cytotoxicity at 10 µM was -10.3%.
Consider `CCN(Cc1ccc(F)c(F)c1)Cc1nc2c(cnn2C)c(=O)[nH]1`, for which the cytotoxicity at 10 µM was -4.18%.
As for `CCn1cc(CN2CCCN(C(=O)c3ccccc3C)CC2)cn1`, the figure is -5.65%; as for `COc1c(C2CCCN2C(=O)c2ccc(N(C)C)nn2)c(C)nn1C` (configuration not stated), -13.7%; as for `Cc1nc(C)c(C(=O)N2CCCN(Cc3cnn(C)c3)CC2)s1`, -9.58%.
Turning to `O=C(c1ccccn1)N1CCCN(Cc2nnc(C3CC3)o2)CC1`, the cytotoxicity at 10 µM was found to be 5.25%.
Take `CC(C)(C)c1cc(C(=O)NCCn2nc3ccccn3c2=O)[nH]n1`: the cytotoxicity at 10 µM is -29.5%.
For the molecule `CC(C)(C)c1cn2nc(N3CCCCC3Cn3cncn3)sc2n1` (configuration not stated), the cytotoxicity at 10 µM was -4.61%.
With `COCCNC(=O)[C@H]1C[C@@H]2CCN(c3ncccn3)C[C@H]2O1` the figure was -17.1%.
For the molecule `Cc1occc1C(=O)N1CCC2(CCCN(Cc3nccs3)C2)C1` (configuration not stated), the cytotoxicity at 10 µM is -3.32%.
On to `Fc1ccc(COCC2CCN(Cc3ccccn3)CC2)cc1`, for which the cytotoxicity at 10 µM was -2.67%.
With `Cc1nc(CO[C@@H]2CN(Cc3nccs3)[C@@H]3COC[C@@H]32)cs1`, the cytotoxicity at 10 µM was -3.03%.
As to `Cc1ccc2c(c1)C(N(C)C)CC21CCN(CCO)CC1` (configuration not stated), the cytotoxicity at 10 µM was determined as 3.62%.
For `O=C(c1ccccn1)N1CCC2(CC1)C(=O)Nc1ccccc12`, the cytotoxicity at 10 µM is -145%.
Turning to `Clc1ccccc1OCCc1cc(C2CCNC2)n[nH]1` (configuration not stated), the cytotoxicity at 10 µM is -32.9%.
In the case of `CN(C)CCN1CCO[C@H]2CN(Cc3cnn(C)c3)C[C@H]21`, the cytotoxicity at 10 µM is 1.82%.
Take `O=C1Nc2ccccc2C12CCN(Cc1nccs1)CC2`: the cytotoxicity at 10 µM is -0.243%.
On to `c1ccc(N2CCC3(CCCN(c4ncccn4)C3)C2)nc1` (configuration not stated), for which the cytotoxicity at 10 µM was -133%.
Turning to `Cc1noc(C)c1CN1C(=O)[C@@H]2CC[C@H]1CN(Cc1cscn1)C2`, the cytotoxicity at 10 µM is 0.854%.

Values taken from ChEMBL document CHEMBL4513216, “Probing the Open Global Health Chemical Diversity Library for Multistage-Active Starting Points for Next-Generation Antimalarials” (ACS Infect Dis, 2020).
